≈ marks a conversion by molar mass, not a printed value.
How the values were obtained:
Escherichia coli [1] = assay: Antibacterial activity against Escherichia coli ATCC 25922 assessed as release of beta-galactosidase after 1 hr relative to control; type: functional
In short: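 Cells washed twice in TSB, then exposed to peptide at 1× or 5× MIC for 1 h at 37 °C. Supernatant collected by cold centrifugation and mixed with ONPG. Release expressed versus buffer control.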

[2] = Toxicity in human RBC assessed as hemolysis by measuring hemoglobin release at 1 uM after 1 hr; type: cell-based; conditions: erythrocyte
In short: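 Fresh human RBCs from healthy volunteers, washed three times in PBS pH 7.4 and used as an 8% (v/v) suspension. Mixed with two-fold serial peptide dilutions and incubated 1 h at 37 °C. Positive controls were melittin and 1% Triton X-100.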

Staphylococcus aureus = assay: Antibacterial activity against Staphylococcus aureus by broth microdilution method; type: functional
In short: (§1)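 Broth microdilution. E. coli ATCC 25922 or S. aureus ATCC 25923 grown to mid-exponential phase in TSB at 37 °C, 200 rpm. MIC taken as the lowest concentration with no growth.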

Escherichia coli [3] = assay: Antibacterial activity against Escherichia coli ATCC 25922 assessed as release of beta-galactosidase at 20 µM after 1 hr relative to control
Escherichia coli [4] = assay: Antibacterial activity against Escherichia coli by broth microdilution method; type: functional; in short: as §1
Escherichia coli [5] = assay: Drug uptake in Escherichia coli ATCC 25922 assessed as increase in cellular fluorescence at 10 uM after 6 hrs by confocal microscopic analysis; type: ADME, organism-based; conditions: in vivo
In short: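 E. coli ATCC 25922 grown to mid-exponential phase in MHB at 37 °C, pelleted and resuspended in fresh MHB. Exposed to 10 µM fluorescein-labelled peptide or buffer for 10 min, 1 h or 6 h at 37 °C. Cells washed in PBS, fixed in 10% formalin, stained with 1 µM Hoechst, mounted on poly-lysine coverslips. Confocal imaging at equal laser intensity.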

Escherichia coli [6] = assay: Antibacterial activity against Escherichia coli ATCC 25922 assessed as release of beta-galactosidase at 5 times MIC after 1 hr relative to control; type: functional

MIC (Staphylococcus aureus) [µM] | MIC (Escherichia coli [4]) [µM] | Drug uptake (Escherichia coli [5]) | SMILES | fold change (FC) (Escherichia coli [1]) | Activity [2] | fold change (FC) (Escherichia coli [3]) | fold change (FC) (Escherichia coli [6])
– | – | – | CC[C@H](C)[C@H](NC(=O)CN)C(=O)NCC(=O)N[C@@H](C)C(=O)N[C@H](C(=O)N[C@@H](CC(C)C)C(=O)N[C@@H](CCCCN)C(=O)N[C@H](C(=O)N[C@@H](CC(C)C)C(=O)N[C@H](C(=O)N[C@H](C(=O)NCC(=O)N[C@@H](CC(C)C)C(=O)N1CCC[C@H]1C(=O)N[C@@H](C)C(=O)N[C@@H](CC(C)C)C(=O)N[C@H](C(=O)N[C@@H](CO)C(=O)N[C@@H](Cc1c[nH]c2ccccc12)C(=O)N[C@H](C(=O)N[C@@H](CCCCN)C(=O)N[C@@H](CCCNC(=N)N)C(=O)N[C@@H](CCCCN)C(=O)N[C@@H](CCCNC(=N)N)C(=O)N[C@@H](CCC(N)=O)C(=O)N[C@@H](CCC(N)=O)C(N)=O)[C@@H](C)CC)[C@@H](C)CC)[C@@H](C)O)[C@@H](C)O)C(C)C)C(C)C [MELITTIN] | 8 | Toxic | – | –
60 (≈ 143 µg/mL) | 60 (≈ 143 µg/mL) | Active | CC(C)COC1C[C@@H](C(=O)N2CC(OCCCNC(=N)N)C[C@H]2C(=O)N2CC(OCCCNC(=N)N)C[C@H]2C(=O)N2CC(OCC(C)C)C[C@H]2C(=O)N2CC(OCCCNC(=N)N)C[C@H]2C(=O)N2CC(OCCCNC(=N)N)C[C@H]2C(=O)N2CC(OCC(C)C)C[C@H]2C(=O)N2CC(OCCCNC(=N)N)C[C@H]2C(=O)N2CC(OCCCNC(=N)N)C[C@H]2C(=O)N2C[C@@H](OCC(C)C)CC2C(N)=O)N(C(=O)CNC(=O)c2ccc(-c3c4ccc(=O)cc-4oc4cc(O)ccc34)c(C(=O)O)c2)C1 (stereo not given in full) | – | – | 3 | –
4 (≈ 17.5 µg/mL) | 1 (≈ 4.39 µg/mL) | – | CC(=O)NCC(=O)N(CCCCC(=O)NCCCC(=O)N1CC(OCC(C)C)C[C@H]1C(=O)N1CC(OCCCNC(=N)N)C[C@H]1C(=O)N1CC(OCCCNC(=N)N)C[C@H]1C(=O)N1CC(OCC(C)C)C[C@H]1C(=O)N1CC(OCCCNC(=N)N)C[C@H]1C(=O)N1CC(OCCCNC(=N)N)C[C@H]1C(=O)N1CC(OCC(C)C)C[C@H]1C(=O)N1CC(OCCCNC(=N)N)C[C@H]1C(=O)N1CC(OCCCNC(=N)N)C[C@H]1C(=O)N1CC(OCC(C)C)C[C@H]1C(N)=O)CCCCC(=O)NCCCC(=O)N1CC(OCC(C)C)C[C@H]1C(=O)N1CC(OCCCNC(=N)N)C[C@H]1C(=O)N1CC(OCCCNC(=N)N)C[C@H]1C(=O)N1CC(OCC(C)C)C[C@H]1C(=O)N1CC(OCCCNC(=N)N)C[C@H]1C(=O)N1CC(OCCCNC(=N)N)C[C@H]1C(=O)N1CC(OCC(C)C)C[C@H]1C(=O)N1CC(OCCCNC(=N)N)C[C@H]1C(=O)N1CC(OCCCNC(=N)N)C[C@H]1C(=O)N1CC(OCC(C)C)C[C@H]1C(N)=O (stereo not given in full) | – | – | – | –
2 (≈ 8.66 µg/mL) | 1 (≈ 4.33 µg/mL) | – | CC(=O)NCC(=O)N(CCCCC(=O)NCC(=O)N1CC(OCC(C)C)C[C@H]1C(=O)N1CC(OCCCNC(=N)N)C[C@H]1C(=O)N1CC(OCCCNC(=N)N)C[C@H]1C(=O)N1CC(OCC(C)C)C[C@H]1C(=O)N1CC(OCCCNC(=N)N)C[C@H]1C(=O)N1CC(OCCCNC(=N)N)C[C@H]1C(=O)N1CC(OCC(C)C)C[C@H]1C(=O)N1CC(OCCCNC(=N)N)C[C@H]1C(=O)N1CC(OCCCNC(=N)N)C[C@H]1C(=O)N1CC(OCC(C)C)C[C@H]1C(N)=O)CCCCC(=O)NCC(=O)N1CC(OCC(C)C)C[C@H]1C(=O)N1CC(OCCCNC(=N)N)C[C@H]1C(=O)N1CC(OCCCNC(=N)N)C[C@H]1C(=O)N1CC(OCC(C)C)C[C@H]1C(=O)N1CC(OCCCNC(=N)N)C[C@H]1C(=O)N1CC(OCCCNC(=N)N)C[C@H]1C(=O)N1CC(OCC(C)C)C[C@H]1C(=O)N1CC(OCCCNC(=N)N)C[C@H]1C(=O)N1CC(OCCCNC(=N)N)C[C@H]1C(=O)N1CC(OCC(C)C)C[C@H]1C(N)=O (stereo not given in full) | – | – | – | –
8 (≈ 34.9 µg/mL) | 4 (≈ 17.4 µg/mL) | – | CC(=O)NCC(=O)N(CCCCC(=O)NCCC(=O)N1CC(OCC(C)C)C[C@H]1C(=O)N1CC(OCCCNC(=N)N)C[C@H]1C(=O)N1CC(OCCCNC(=N)N)C[C@H]1C(=O)N1CC(OCC(C)C)C[C@H]1C(=O)N1CC(OCCCNC(=N)N)C[C@H]1C(=O)N1CC(OCCCNC(=N)N)C[C@H]1C(=O)N1CC(OCC(C)C)C[C@H]1C(=O)N1CC(OCCCNC(=N)N)C[C@H]1C(=O)N1CC(OCCCNC(=N)N)C[C@H]1C(=O)N1CC(OCC(C)C)C[C@H]1C(N)=O)CCCCC(=O)NCCC(=O)N1CC(OCC(C)C)C[C@H]1C(=O)N1CC(OCCCNC(=N)N)C[C@H]1C(=O)N1CC(OCCCNC(=N)N)C[C@H]1C(=O)N1CC(OCC(C)C)C[C@H]1C(=O)N1CC(OCCCNC(=N)N)C[C@H]1C(=O)N1CC(OCCCNC(=N)N)C[C@H]1C(=O)N1CC(OCC(C)C)C[C@H]1C(=O)N1CC(OCCCNC(=N)N)C[C@H]1C(=O)N1CC(OCCCNC(=N)N)C[C@H]1C(=O)N1CC(OCC(C)C)C[C@H]1C(N)=O (stereo not given in full) | – | – | – | –
12 (≈ 35.7 µg/mL) | 4 (≈ 11.9 µg/mL) | – | CC(C)COC1C[C@@H](C(=O)N2CC(OCCCNC(=N)N)C[C@H]2C(=O)N2CC(OCCCNC(=N)N)C[C@H]2C(=O)N2CC(OCC(C)C)C[C@H]2C(=O)N2CC(OCCCNC(=N)N)C[C@H]2C(=O)N2CC(OCCCNC(=N)N)C[C@H]2C(=O)N2CC(OCC(C)C)C[C@H]2C(=O)N2CC(OCCCNC(=N)N)C[C@H]2C(=O)N2CC(OCCCNC(=N)N)C[C@H]2C(=O)N2CC(OCC(C)C)C[C@H]2C(=O)N2CC(OCCCNC(=N)N)C[C@H]2C(=O)N2CC(OCCCNC(=N)N)C[C@H]2C(=O)N2CC(OCC(C)C)C[C@H]2C(N)=O)N(C(=O)CNC(=O)c2ccc(-c3c4ccc(=O)cc-4oc4cc(O)ccc34)c(C(=O)O)c2)C1 (stereo not given in full) | – | – | – | 3

From ChEMBL document CHEMBL3102835, “Dimeric unnatural polyproline-rich peptides with enhanced antibacterial activity” (Bioorg Med Chem Lett, 2014)
